Data taken from paper PMC7496240 (Chemmedchem, 2020).

Target: T1, murine ovastacin (Mus musculus, UniProt Q6HA09)
T1 sequence (Q6HA09 86-435 limits assumed): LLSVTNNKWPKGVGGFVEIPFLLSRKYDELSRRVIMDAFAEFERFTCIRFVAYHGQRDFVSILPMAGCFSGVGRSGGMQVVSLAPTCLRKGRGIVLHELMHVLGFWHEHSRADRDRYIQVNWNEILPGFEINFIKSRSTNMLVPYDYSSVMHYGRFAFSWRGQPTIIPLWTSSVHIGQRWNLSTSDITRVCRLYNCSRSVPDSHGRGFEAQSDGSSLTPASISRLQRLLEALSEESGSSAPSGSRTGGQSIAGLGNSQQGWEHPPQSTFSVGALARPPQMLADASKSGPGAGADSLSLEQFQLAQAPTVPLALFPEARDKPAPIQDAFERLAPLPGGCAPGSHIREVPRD
Assay: fluorogenic enzyme activity assay, inhibition of murine ovastacin
Assay type: biochemical
Procedure, shortened: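 Recombinant mouse ovastacin was activated with human plasmin (30 min, 10:1 molar ratio). Active enzyme was 1 nM, set by titration with murine fetuin-B. Buffer: 150 mM NaCl, 50 mM Tris·HCl pH 7.4, 0.01% Brij-35, at 37 °C; inhibitors were in DMSO. Reactions started with 25 μM Edans/Dabcyl peptide substrate (final DMSO 1.4%). Initial rates were read ≥1000 s, then proteinase K gave full-turnover calibration. Apparent Ki came from the Morrison equation; two independent experiments, in triplicate.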

SMILES	Ki [µM]
O=C(CCN(Cc1ccncc1)Cc1ccc2c(c1)OCO2)NO [Compound 17]	7.58 ± 0.36
O=C(CCN(Cc1ccncc1)Cc1ccc(Cl)c(O)c1F)NO [Compound 18]	8.18 ± 0.29
O=C(CCN(Cc1ccc2c(c1)OCO2)Cc1ccc(Cl)cc1F)NO [Compound 14]	1.96 ± 0.08
O=C(CCN(Cc1ccc2c(c1)OCO2)Cc1ccc(Cl)c(O)c1F)NO [Compound 13]	0.68 ± 0.02
O=C(CCN(Cc1cccnc1)Cc1ccc2c(c1)OCO2)NO [Compound 15]	8.12 ± 0.34
O=C(CCN(Cc1ccc(Cl)cc1F)Cc1ccc(Cl)c(O)c1F)NO [Compound 12]	0.75 ± 0.04
